Source: ChEMBL document CHEMBL3244045, “2-cyano-1,3-dicarbonyl compounds with antiallergic activity” (1977)

Columns and labels:
Type in all cases: functional
Rattus norvegicus [1] = experiment: Antiallergic activity in sc dosed Wistar rat assessed as time between compound administration and ovalbumin challenge to give maximum activity by passive cutaneous anaphylaxis assay
Rattus norvegicus [2] = experiment: Antiallergic activity in sc dosed Wistar rat assessed as inhibition of ovalbumin-mediated passive cutaneous anaphylaxis by measuring wheal formation at Tmax
Summary of the method: (§1)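 Rat PCA: serum with heat-labile homocytotropic antibody raised in rats to crystallized ovalbumin, Bordetella pertussis vaccine adjuvant; PCA per Ovary–Bier method as modified by Goose and Blair. Test agents as sodium salts, dissolved in pH 7.2 buffer or suspended in 1% methylcellulose by solubility. ED50 from inhibition/log dose line, 95% confidence limits, slope and animal numbers given.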

Rattus norvegicus [3] = experiment: Antiallergic activity in po dosed Wistar rat assessed as inhibition of ovalbumin-mediated passive cutaneous anaphylaxis by measuring wheal formation administered 15 to 20 mins prior to ovalbumin challenge; summary of the method: as §1

SMILES | Time (Rattus norvegicus [1]) [min] | ED50 (Rattus norvegicus [2]) [µmol/kg] | ED50 (Rattus norvegicus [3]) [µmol/kg]
COc1cccc2c1C(=O)[C-](C#N)C2=O.[Na+] (stereo not given) | 10 | 90.2 | 
O=C([O-])c1cc(=O)c2c(OCC(O)COc3cccc4oc(C(=O)[O-])cc(=O)c34)cccc2o1.[Na+].[Na+] [CROMOLYN SODIUM] | 10 | 13.1 | 
Cc1cc2oc(=O)c(C#N)c([O-])c2cc1C.[Na+] | 10 | 15.2 | 
Cc1ccc2c([O-])c(C#N)c(=O)oc2c1.[Na+] | 10 | 52.4 | 
N#C[C-]1C(=O)c2cc3ccccc3cc2C1=O.[Na+] | 10 | 13.8 | 
Cc1cccc2c([O-])c(C#N)c(=O)oc12.[Na+] | 10 | 32.8 | 
CCc1cc2c([O-])c(C#N)c(=O)oc2cc1C.[Na+] | 10 | 10.1 | 
CCc1cc2c(cc1CC)C(=O)[C-](C#N)C2=O.[Na+] | 20 | 10.9 | 60
COc1ccc2oc(=O)c(C#N)c([O-])c2c1.[Na+] | 10 | 28.2 | 
Cc1ccc2c([O-])c(C#N)c(=O)oc2c1C.[Na+] | 10 | 26.2 | 
Cc1ccc2c(c1)C(=O)[C-](C#N)C2=O.[Na+] (stereo not given) | 10 | 44.1 | 
N#C[C-]1C(=O)c2ccccc2C1=O.[Na+] | 10 | 85.3 | 
CCc1ccc2c([O-])c(C#N)c(=O)oc2c1.[Na+] | 10 | 23.8 | 
N#Cc1c([O-])c2ccccc2oc1=O.[Na+] | 10 | 39.1 | 
N#Cc1c([O-])c2cc3c(cc2oc1=O)CCCC3.[Na+] | 10 | 16.4 | 
Cc1cc2c(cc1C)C(=O)[C-](C#N)C2=O.[Na+] | 10 | 16.3 | 
N#C[C-]1C(=O)c2ccncc2C1=O.[Na+] (stereo not given) | 10 | 120 | 
CCOc1ccc2c([O-])c(C#N)c(=O)oc2c1.[Na+] | 10 | 15.1 | 
Cc1cccc2c1C(=O)[C-](C#N)C2=O.[Na+] (stereo not given) | 10 | 74 | 
N#Cc1c([O-])c2cc3ccccc3cc2oc1=O.[Na+] | 10 | 211 | 
N#C[C-]1C(=O)c2ccc(Cl)cc2C1=O.[Na+] (stereo not given) | 10 | 59.7 | 
N#C[C-]1C(=O)c2cccnc2C1=O.[Na+] (stereo not given) | 10 | 90.6 | 
Cc1ccc2oc(=O)c(C#N)c([O-])c2c1.[Na+] | 10 | 497 | 
CCc1cc2oc(=O)c(C#N)c([O-])c2cc1CC.[Na+] | 10 | 7.6 | 60
